Legend:
[1] = target: Kynurenine 3-monooxygenase (Rattus norvegicus) (UniProt O88867); assay: Percent kynurenine 3-hydroxylase activity determined by the conversion of L-kynurenine to 3-hydroxykynurenine in rat striatum at 1 mM concentration of compound (value is mean +/- SEM); assay type: tissue-based
Outline: (§1)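 Enzyme source: rat striatal pellet (sucrose homogenate, 10000g), resuspended in 0.14 M KCl, 20 mM phosphate, pH 7. Incubation in 0.1 M phosphate, 4 mM MgCl2, 100 µM L-kynurenine with NADPH; compound 1 mM final in DMSO; 37 °C, 60 min. Stopped with cold perchloric acid. 3-Hydroxykynurenine measured by HPLC with electrochemical detection against a DHBA internal standard; activity expressed as nmol/h/g wet brain.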

[2] = target: Nitric oxide synthase 1 (Rattus norvegicus) (UniProt P29476); assay: Percent inhibition towards rat striatal neuronal nitric oxide synthase (nNOs) at 1 mM concentration (value is mean +/- SEM)
Sequence of Nitric oxide synthase 1 (Rattus norvegicus) (P29476 whole entry): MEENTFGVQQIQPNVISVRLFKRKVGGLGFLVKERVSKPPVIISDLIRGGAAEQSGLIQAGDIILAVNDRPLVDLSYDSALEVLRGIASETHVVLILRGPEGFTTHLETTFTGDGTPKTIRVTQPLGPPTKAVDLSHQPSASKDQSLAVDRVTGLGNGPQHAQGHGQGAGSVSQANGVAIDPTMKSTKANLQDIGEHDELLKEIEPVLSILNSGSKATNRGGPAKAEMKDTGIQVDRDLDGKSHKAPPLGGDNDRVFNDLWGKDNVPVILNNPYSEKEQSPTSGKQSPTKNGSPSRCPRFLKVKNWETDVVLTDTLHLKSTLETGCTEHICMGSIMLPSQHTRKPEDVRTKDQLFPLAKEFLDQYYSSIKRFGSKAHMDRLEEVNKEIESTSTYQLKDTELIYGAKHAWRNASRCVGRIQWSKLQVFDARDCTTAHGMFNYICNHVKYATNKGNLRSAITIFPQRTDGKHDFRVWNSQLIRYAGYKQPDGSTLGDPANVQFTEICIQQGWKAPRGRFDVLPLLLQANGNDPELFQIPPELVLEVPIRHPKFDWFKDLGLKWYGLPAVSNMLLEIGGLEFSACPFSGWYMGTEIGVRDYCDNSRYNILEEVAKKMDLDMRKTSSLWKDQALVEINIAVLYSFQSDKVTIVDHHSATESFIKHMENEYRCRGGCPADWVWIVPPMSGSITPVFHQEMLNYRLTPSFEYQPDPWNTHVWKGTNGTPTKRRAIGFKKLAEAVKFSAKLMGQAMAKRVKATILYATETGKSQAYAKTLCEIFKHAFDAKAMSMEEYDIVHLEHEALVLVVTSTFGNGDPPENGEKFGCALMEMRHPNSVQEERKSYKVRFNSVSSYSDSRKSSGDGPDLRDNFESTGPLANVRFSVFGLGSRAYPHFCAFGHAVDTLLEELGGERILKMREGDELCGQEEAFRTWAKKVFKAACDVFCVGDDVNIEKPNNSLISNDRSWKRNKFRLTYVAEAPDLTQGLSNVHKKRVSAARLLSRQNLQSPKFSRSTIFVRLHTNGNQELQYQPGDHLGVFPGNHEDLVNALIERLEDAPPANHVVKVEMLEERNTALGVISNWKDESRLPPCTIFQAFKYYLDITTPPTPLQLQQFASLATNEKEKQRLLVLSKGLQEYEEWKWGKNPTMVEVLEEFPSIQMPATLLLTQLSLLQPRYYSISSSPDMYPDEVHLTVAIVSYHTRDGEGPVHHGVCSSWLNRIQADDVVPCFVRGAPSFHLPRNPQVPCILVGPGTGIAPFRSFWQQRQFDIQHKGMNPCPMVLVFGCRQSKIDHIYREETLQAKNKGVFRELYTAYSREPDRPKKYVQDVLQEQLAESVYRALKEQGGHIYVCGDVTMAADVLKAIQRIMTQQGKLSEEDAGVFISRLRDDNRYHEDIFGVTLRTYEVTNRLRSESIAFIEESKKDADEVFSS
Outline: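 Rat striatal crude homogenate (two striata homogenized in Tris buffer with protease inhibitors, pH 7.6; 1000g supernatant). Conversion of L-[3H]-arginine to L-[3H]-citrulline in 25 mM Tris, 30 µM H4-biopterin, 10 µM FAD, 0.1 mM CaCl2, 10 µM L-arginine plus 50 nM tracer. Started with 0.75 mM NADPH; compound 1 mM final in DMSO; 37 °C, 30 min. Citrulline separated on Dowex-50W and counted by scintillation. Blank omits NADPH. Three experiments in triplicate, four rat striata each.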

[3] = target: Kynurenine 3-monooxygenase (Rattus norvegicus) (UniProt O88867); assay: Inhibitory activity against kynurenine 3-hydroxylase at 1 mM concentration; outline: as §1

Sequence of Kynurenine 3-monooxygenase (Rattus norvegicus) (O88867 whole entry, looked up): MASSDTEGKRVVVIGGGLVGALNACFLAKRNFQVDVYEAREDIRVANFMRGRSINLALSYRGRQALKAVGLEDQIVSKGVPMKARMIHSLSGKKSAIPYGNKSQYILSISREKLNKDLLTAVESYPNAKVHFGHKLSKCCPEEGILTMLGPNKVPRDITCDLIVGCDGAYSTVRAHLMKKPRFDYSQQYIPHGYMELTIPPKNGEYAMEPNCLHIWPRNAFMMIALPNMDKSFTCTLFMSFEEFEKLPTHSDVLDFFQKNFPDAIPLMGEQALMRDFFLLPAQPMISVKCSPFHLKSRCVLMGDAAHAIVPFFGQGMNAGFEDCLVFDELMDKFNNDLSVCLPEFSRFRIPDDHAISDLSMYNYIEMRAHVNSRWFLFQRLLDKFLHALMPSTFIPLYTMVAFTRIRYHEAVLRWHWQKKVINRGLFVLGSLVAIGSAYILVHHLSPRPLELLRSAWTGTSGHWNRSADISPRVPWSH

| Structure (SMILES) | Activity [1] | inhibition [2] | inhibition [3] |
| --- | --- | --- | --- |
| COc1ccc(N)c(C2=NN(C(=O)C3CC3)CC2)c1 | 123% | 62.2% | – |
| Nc1ccc(Cl)cc1C1=NN(C(=O)C2CC2)CC1 | 98.1% | 70.2% | – |
| COc1ccc(N)c(C2=NN(C(=O)c3ccccc3)CC2)c1 | – | 58.9% | – |
| COc1ccc(N)c(C2=NN(C(C)=O)CC2)c1 | 98.8% | 38% | – |
| Nc1ccc(Cl)cc1C1=NN(C(=O)c2ccccc2)CC1 | 106% | 61.1% | – |
| CCCC(=O)N1CCC(c2cc(OC)ccc2N)=N1 | 96.4% | 34.7% | – |
| CC(=O)N1CCC(c2cc(Cl)ccc2N)=N1 | 111% | 47.6% | – |
| Nc1ccccc1C1=NN(C(=O)c2ccccc2)CC1 | 82.5% | 57% | – |
| CCCC(=O)NC(CC(=O)c1cc(OC)ccc1N)C(=O)O (stereo not drawn) | 88.7% | 45% | – |

Results, then the compound that gave them:

| Activity [1] | inhibition [2] | inhibition [3] | Structure (SMILES) |
| --- | --- | --- | --- |
| 81.1% | 53.3% | 18.9% | CCC(=O)N1CCC(c2cc(OC)ccc2N)=N1 |
| 85.2% | 36.5% | – | CCC(=O)N1CCC(c2ccccc2N)=N1 |
| 97.7% | 34.4% | – | CCCC(=O)N1CCC(c2cc(Cl)ccc2N)=N1 |
| 105% | 49.9% | – | COc1ccc(N)c(C2=NN(C(=O)C3CCCC3)CC2)c1 |
| 77.8% | 33.7% | 22.1% | CC(=O)N1CCC(c2ccccc2N)=N1 |
| 120% | 49.8% | – | CCCCC(=O)N1CCC(c2cc(OC)ccc2N)=N1 |
| 86.9% | 38.8% | – | Nc1ccccc1C1=NN(C(=O)C2CC2)CC1 |
| 85% | 52.4% | – | CCCC(=O)N1CCC(c2ccccc2N)=N1 |
| 87.4% | 62.2% | – | COc1ccc(N)c(C2=NN(C(=O)C3CCCCC3)CC2)c1 |
| 96.5% | 38.3% | – | COc1ccc(N)c(C2=NN(C(=O)C3CCC3)CC2)c1 |
| 101% | 68.5% | – | COc1ccc(N)c(C(=O)CC(NC(C)=O)C(=O)O)c1 (stereo not drawn) |
| 97.7% | 46.1% | – | CCC(=O)N1CCC(c2cc(Cl)ccc2N)=N1 |
